# Measurements published in ChEMBL document CHEMBL5338772, “Stereochemical Control of Splice Modulation in FD-895 Analogues” (J Med Chem, 2023).
# Active and inactive are the calls of the source. The calls are words filed in the database; no cut-off is given here.
# Experiments:
# AURKA pre-mRNA = test: Modulation of splicing in AURKA pre-mRNA in human HCT-116 cells assessed as effect on exon 4 skipping at 750 nM incubated for 4 hrs by qRT-PCR analysis; assay type: functional, cell-based; settings: filed as modulator
# SF3B2 pre-mRNA [1] = test: Modulation of splicing in SF3B2 pre-mRNA in human HCT-116 cells assessed as intron 10 retention level at 750 nM incubated for 4 hrs by qRT-PCR analysis; assay type: functional, cell-based; settings: filed as modulator
# Outline: (§1)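 HCT-116 cells in supplemented McCoy's 5a, compound added from DMSO stock to a final 0.5% DMSO, 4 h at a single standardized concentration per analogue. Total RNA isolated and DNase-treated (1 µg). qPCR used 2.5 µM each primer on 5 ng cDNA, 40 cycles. Intron retention was computed by the 2^-CT method relative to GAPDH and expressed versus untreated cells set to 1.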
# SF3A3 pre-mRNA [2] = test: Modulation of splicing in SF3A3 pre-mRNA in human HCT-116 cells assessed as intron 5 retention level at 750 nM incubated for 4 hrs by qRT-PCR analysis; assay type: functional, cell-based; settings: filed as modulator
# SF3B1 pre-mRNA [3] = test: Modulation of splicing in SF3B1 pre-mRNA in human HCT-116 cells assessed as intron 13 retention level at 750 nM incubated for 4 hrs by qRT-PCR analysis; assay type: functional, cell-based; settings: filed as modulator; outline: as §1
# DNAJB1 pre-mRNA [4] = test: Modulation of splicing in DNAJB1 pre-mRNA in human HCT-116 cells assessed as intron 2 retention level at 750 nM incubated for 4 hrs by qRT-PCR analysis; assay type: functional, cell-based; settings: filed as modulator
# HCT-116 [5] = test: Cytotoxicity against human HCT-116 cells assessed as reduction in cell viability at 750 nM incubated for 4 hrs by MTS assay; assay type: toxicity, cell-based; settings: hct-116, 4 h, 0.75 µM
# [6] = Cytotoxicity against human HCT-116 cells assessed as cell growth inhibition incubated for 72 hrs by MTS assay; assay type: toxicity, cell-based
# Outline: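 HCT-116 cells (ATCC; split every other day, no more than five generations, mycoplasma-tested) plated at 5 × 10³ cells/well in supplemented McCoy's 5a and grown 24 h at 37 °C, 5% CO₂. Compound added from DMSO (0.5% DMSO final) for 72 h. Cells washed with PBS, MTS reagent added for 2 h at 37 °C, A490 read against A690. GI₅₀ fitted from dose curves of 3 biological replicates.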
# SF3A1 pre-mRNA [7] = test: Modulation of splicing in SF3A1 pre-mRNA in human HCT-116 cells assessed as intron 6 retention level at 750 nM incubated for 4 hrs by qRT-PCR analysis; assay type: functional, cell-based; settings: filed as modulator
# HCT-116 [8] = test: Cytotoxicity against human HCT-116 cells assessed as reduction in cell viability at 500 nM incubated for 24 hrs by MTS assay; assay type: toxicity, cell-based; settings: hct-116, 24 h, 0.5 µM
# Outline: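 HCT-116 cells plated at 5 × 10³ cells/well in supplemented McCoy's 5a and grown 24 h at 37 °C, 5% CO₂. Compound given at 500 nM, the top dose of the 24 h splicing series, in 0.5% DMSO for 24 h. Cells washed with PBS, MTS reagent added for 2 h at 37 °C, A490 read against A690.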
# HCT-116 [9] = test: Effect on AURKA mRNA expression in human HCT-116 cells at 100 to 500 nM incubated for 24 hrs by qRT-PCR analysis; assay type: functional, cell-based; settings: dose 100-500 nM
# Outline: (§2)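 HCT-116 cells in supplemented McCoy's 5a with 0.5% DMSO, treated 24 h at 100, 250 or 500 nM; untreated cells as control. Total RNA isolated, 1 µg DNase I-treated, reverse transcribed. qPCR on 5 ng cDNA with 2.5 µM each primer, 40 cycles of 95 °C 30 s, 55 °C 60 s, 72 °C 60 s. Splice-event primers for intron retention or exon skipping; SF2 primers measure total expression. 2^-CT method relative to GAPDH, untreated set at 1.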
# DNAJB1 pre-mRNA [10] = test: Modulation of splicing in DNAJB1 pre-mRNA in human HCT-116 cells assessed as intron 2 retention at 100 to 500 nM incubated for 24 hrs by qRT-PCR analysis; assay type: functional, cell-based; settings: dose 100-500 nM; outline: as §2
# HCT-116 [11] = test: Downregulation of SF3 mRNA expression in human HCT-116 cells at 2.6 uM incubated for 4 hrs by qRT-PCR analysis; assay type: functional, cell-based
# SF3A3 pre-mRNA [12] = test: Modulation of splicing in SF3A3 pre-mRNA in human HCT-116 cells assessed as intron 5 retention level at 2.6 uM incubated for 4 hrs by qRT-PCR analysis; assay type: functional, cell-based; settings: filed as modulator
# SF3B2 pre-mRNA [13] = test: Modulation of splicing in SF3B2 pre-mRNA in human HCT-116 cells assessed as intron 10 retention level at 2.6 uM incubated for 4 hrs by qRT-PCR analysis; assay type: functional, cell-based; settings: filed as modulator; outline: as §1
# HCT-116 [14] = test: Cytotoxicity against human HCT-116 cells assessed as reduction in cell viability at 2.6 uM incubated for 4 hrs by MTS assay; assay type: toxicity, cell-based; settings: hct-116, 4 h
# HCT-116 [15] = test: Downregulation of SF2 mRNA expression in human HCT-116 cells at 100 to 500 nM incubated for 24 hrs by qRT-PCR analysis; assay type: functional, cell-based; settings: dose 100-500 nM; outline: as §2
# SF3A3 pre-mRNA [16] = test: Modulation of splicing in SF3A3 pre-mRNA in human HCT-116 cells assessed as intron 5 retention at 100 to 500 nM incubated for 24 hrs by qRT-PCR analysis; assay type: functional, cell-based; settings: filed as modulator, dose 100-500 nM; outline: as §2
# SF3A1 pre-mRNA [17] = test: Modulation of splicing in SF3A1 pre-mRNA in human HCT-116 cells assessed as intron 6 retention level at 2.6 uM incubated for 4 hrs by qRT-PCR analysis; assay type: functional, cell-based; settings: filed as modulator
# SF3B1 pre-mRNA [18] = test: Modulation of splicing in SF3B1 pre-mRNA in human HCT-116 cells assessed as intron 13 retention level at 2.6 uM incubated for 4 hrs by qRT-PCR analysis; assay type: functional, cell-based; settings: filed as modulator; outline: as §1
# HCT-116 [19] = test: Downregulation of PLK-1 mRNA expression in human HCT-116 cells at 100 to 500 nM incubated for 24 hrs by qRT-PCR analysis; assay type: functional, cell-based; settings: dose 100-500 nM; outline: as §2
# SF3B2 pre-mRNA [20] = test: Modulation of splicing in SF3B2 pre-mRNA in human HCT-116 cells assessed as intron 10 retention at 100 to 500 nM incubated for 24 hrs by qRT-PCR analysis; assay type: functional, cell-based; settings: dose 100-500 nM
# Outline: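 HCT-116 cells in supplemented McCoy's 5a with 0.5% final DMSO were treated for 24 h at 100, 250 or 500 nM. Total RNA isolated and DNase-treated (1 µg). qPCR used 2.5 µM each primer on 5 ng cDNA, 40 cycles. Intron retention was computed by the 2^-CT method relative to GAPDH and expressed versus untreated cells set to 1.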
# DNAJB1 pre-mRNA [21] = test: Modulation of splicing in DNAJB1 pre-mRNA in human HCT-116 cells assessed as intron 2 retention level at 2.6 uM incubated for 4 hrs by qRT-PCR analysis; assay type: functional, cell-based; settings: filed as modulator
structure (smiles),measurement,setting,value
CC[C@H](OC)[C@@H](C)[C@H]1O[C@@H]1[C@@H](OC)[C@H](C)/C=C/C=C(\C)[C@H]1OC(=O)C[C@H](O)CC[C@@](C)(O)[C@@H](OC(C)=O)/C=C/[C@@H]1C,Activity,AURKA pre-mRNA,Active
same,Activity,SF3B2 pre-mRNA [1],> 3
same,Activity,SF3A3 pre-mRNA [2],< 3
same,Activity,SF3B1 pre-mRNA [3],< 3
same,Activity,DNAJB1 pre-mRNA [4],> 3
same,Activity,HCT-116 [5],Non-Toxic
same,GI50 at 72 h,[6],40.5 nM
same,Activity,SF3A1 pre-mRNA [7],> 3
CC[C@H](OC)[C@@H](C)[C@H]1O[C@@H]1[C@@H](O)[C@H](C)/C=C/C=C(\C)[C@H]1OC(=O)C[C@@H](O)CC[C@@](C)(O)[C@@H](OC(C)=O)/C=C/[C@@H]1C,Activity,HCT-116 [8],Non-Toxic
same,Activity,HCT-116 [9],Active
same,Activity,DNAJB1 pre-mRNA [10],inactive
same,Activity,HCT-116 [11],Active
same,Activity,SF3A3 pre-mRNA [12],< 3
same,Activity,SF3B2 pre-mRNA [13],> 3
same,Activity,HCT-116 [14],Non-Toxic
same,Activity,HCT-116 [15],inactive
same,Activity,SF3A3 pre-mRNA [16],Active
same,Activity,SF3A1 pre-mRNA [17],> 3
same,GI50 at 72 h,[6],143 nM
same,Activity,SF3B1 pre-mRNA [18],< 3
same,Activity,HCT-116 [19],Active
same,Activity,SF3B2 pre-mRNA [20],inactive
same,Activity,DNAJB1 pre-mRNA [21],> 3
